The values below come from ChEMBL document CHEMBL4138196, “Discovery and structure-activity relationship of novel 4-hydroxy-thiazolidine-2-thione derivatives as tumor cell specific pyruvate kinase M2 activators” (Eur J Med Chem, 2018).

The structures appear in SMILES notation.

Assay [1] addresses Pyruvate kinase PKM (Homo sapiens, UniProt P14618). Briefly: Activation of N-terminal His -tagged human PKM2 expressed in Escherichia coli BL21 using PEP as substrate measured at 30 secs intervals for between 3 and 6 mins by fluorescent pyruvate kinase-lactate dehydrogenase coupled assay.
For assay [2], the system named is HCT-116. The experiment in a line: Antiproliferative activity against human HCT116 cells after 48 hrs by MTS assay. It counts as functional, cell-based. Conditions: HCT-116, 48 h. The gist of the method:
(§1)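 Cells grown in RPMI 1640 with 9% FBS at 37°C, 5% CO2. 3000-10000 cells/well were left to attach 12 h, then given compound at five concentrations, or DMSO as vehicle control, for 48 h. MTS was added for 3 h at 37°C and absorbance read at 490 nm. IC50 (50% growth inhibition) was taken from triplicate dose-response curves.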
(In general: Tetrazolium dyes change colour on reduction, which living cells bring about.)

Assay [3] has as its system PC-3. The experiment in a line: Antiproliferative activity against human PC3 cells after 48 hrs by MTS assay. In kind it is functional, cell-based. Conditions: PC-3, 48 h. The gist of the method: as §1
Assay [4] has as its system NCI-H1299. Briefly: Antiproliferative activity against human H1299 cells after 48 hrs by MTS assay. In kind it is functional, cell-based. Conditions: NCI-H1299, 48 h. The gist of the method: as §1
Assay [5] deals with HeLa. Briefly: Antiproliferative activity against human HeLa cells after 48 hrs by MTS assay. In kind it is functional, cell-based. The gist of the method:
as §1

Assay [6] in a line: Antiproliferative activity against HELF after 48 hrs by MTS assay. The arrangement: species or system Homo sapiens. The gist of the method: as §1

Chain of Pyruvate kinase PKM (P14618 whole entry): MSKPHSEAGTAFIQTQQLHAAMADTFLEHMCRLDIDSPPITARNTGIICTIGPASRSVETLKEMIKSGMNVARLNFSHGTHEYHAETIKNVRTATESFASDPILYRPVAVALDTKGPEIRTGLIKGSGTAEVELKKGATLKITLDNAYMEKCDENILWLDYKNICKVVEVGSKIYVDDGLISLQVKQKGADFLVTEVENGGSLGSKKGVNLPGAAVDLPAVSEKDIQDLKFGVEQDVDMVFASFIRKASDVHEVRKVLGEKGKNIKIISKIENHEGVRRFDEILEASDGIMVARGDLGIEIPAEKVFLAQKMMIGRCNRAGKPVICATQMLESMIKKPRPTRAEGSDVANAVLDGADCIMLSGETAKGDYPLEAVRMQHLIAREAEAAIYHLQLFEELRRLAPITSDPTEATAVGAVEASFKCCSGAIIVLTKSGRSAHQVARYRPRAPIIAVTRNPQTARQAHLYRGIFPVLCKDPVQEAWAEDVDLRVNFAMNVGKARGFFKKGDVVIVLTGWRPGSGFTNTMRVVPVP

What is called AC50 is the midpoint of the concentration-response curve, whichever way the signal moves. Low readings indicate activity at low concentration, high ones activity only at high concentration. The IC50 is the concentration at which inhibition is half-maximal. A high value points to weaker potency. Compound `O=C1COc2ccc(S(=O)(=O)Nc3ccc(C4(O)CSC(=S)N4Cc4cccnc4)cc3)cc2N1` (stereo not given) came in with an AC50 in assay [1] of over 20000 nM. In addition, the IC50 in assay [2] turned out to be 1840 nM; in assay [3], 1950 nM; in assay [4], 2120 nM; in assay [5], 780 nM.

`O=S(=O)(Nc1ccc(C2(O)CSC(=S)N2CCc2cccnc2)cc1)c1ccc2c(c1)OCCO2` (stereo not given) gave an AC50 in assay [1] of over 20000 nM. Also, the IC50 was found to be 1040 nM in assay [2], 2160 nM in assay [3], 1280 nM in assay [4] and 620 nM in assay [5].

Compound `Cc1ccccc1S(=O)(=O)Nc1ccc(C2(O)CSC(=S)N2Cc2cccnc2)cc1` (stereo not given) had an AC50 in assay [1] of 1190 nM. Further, the IC50 in assay [2] worked out at 2410 nM; in assay [3], 1580 nM; in assay [4], 1630 nM; in assay [5], 550 nM.

In assay [1], `O=S(=O)(Nc1ccc(C2(O)CSC(=S)N2Cc2cccnc2)cc1)c1ccccc1N1CCOCC1` (stereo not given) came in with an AC50 of over 20000 nM. Besides, the IC50 is 3450 nM in assay [2], 8620 nM in assay [3], 1240 nM in assay [4] and 1330 nM in assay [5].

The compound `N#Cc1ccc(S(=O)(=O)Nc2ccc(C3(O)CSC(=S)N3Cc3cccnc3)cc2)cc1` (stereo not given) gave an AC50 in assay [1] of over 20000 nM. For the same compound, the IC50 in assay [2] was determined as 1800 nM; in assay [3] it was 4110 nM; in assay [4] it was 1470 nM; in assay [5], 770 nM.

In the case of `COc1ccc(Cl)cc1S(=O)(=O)Nc1ccc(C2(O)CSC(=S)N2Cc2cccnc2)cc1` (stereo not given), in assay [1], the AC50 was over 20000 nM. Moreover, the IC50 in assay [2] is 3690 nM; in assay [3] it was 4510 nM; in assay [4] it was 1620 nM; in assay [5], 1110 nM.

`Cc1ccncc1CN1C(=S)SCC1(O)c1ccc(NS(=O)(=O)c2ccc3c(c2)OCCO3)cc1` (stereo not given) registered an AC50 in assay [1] of over 20000 nM. In addition, the IC50 in assay [2] came out at 410 nM; in assay [3] it was 1530 nM; in assay [4] it was 510 nM; in assay [5] it was 340 nM; in assay [6] it was 7210 nM.

As to `O=c1ccc2cc(S(=O)(=O)Nc3ccc(C4(O)CSC(=S)N4Cc4cccnc4)cc3)ccc2o1` (stereo not given), the half-maximal activity concentration (AC50) in assay [1] was over 20000 nM. The IC50 worked out at 1410 nM in assay [2], 2400 nM in assay [3], 1650 nM in assay [4] and 690 nM in assay [5].

As to `Cc1cccc(S(=O)(=O)Nc2ccc(C3(O)CSC(=S)N3Cc3cccnc3)cc2)c1` (stereo not given), half-maximal activity in assay [1] (AC50) was put at 6250 nM. The IC50 turned out to be 1730 nM in assay [2], 1110 nM in assay [3], 1680 nM in assay [4] and 1140 nM in assay [5].

The compound `COc1ncccc1CN1C(=S)SCC1(O)c1ccc(NS(=O)(=O)c2ccc3c(c2)OCCO3)cc1` (stereo not given) displayed an AC50 in assay [1] of over 20000 nM. Also, the IC50 worked out at 740 nM in assay [2]; 1130 nM in assay [3]; 830 nM in assay [4]; 410 nM in assay [5]; 10400 nM in assay [6].

Regarding `CC(=O)O[C@H]1C(=O)[C@@]2(C)[C@H]([C@H](OC(=O)c3ccccc3)[C@]3(O)C[C@H](OC(=O)[C@H](O)[C@@H](NC(=O)c4ccccc4)c4ccccc4)C(C)=C1C3(C)C)[C@]1(OC(C)=O)CO[C@@H]1C[C@@H]2O` [PACLITAXEL], the IC50 in assay [2] is 1370 nM; in assay [3], 4570 nM; in assay [4], 7830 nM.

`Cc1cc(C)c(S(=O)(=O)Nc2ccc(C3(O)CSC(=S)N3Cc3cccnc3)cc2)c(C)c1` (stereo not given) registered a concentration at half-maximal activity (AC50) in assay [1] of over 20000 nM. In addition, the IC50 in assay [2] came out at 1650 nM; in assay [3], 1330 nM; in assay [4], 1750 nM; in assay [5] it was 940 nM.

Consider `O=S(=O)(Nc1ccc(C2(O)CSC(=S)N2Cc2cccnc2)cc1)c1cccc2cccnc12` (stereo not given), for which, in assay [1], half-maximal activity (AC50) was put at 520 nM. Also, the IC50 in assay [2] is 2110 nM; in assay [3] it was 2350 nM; in assay [4] it was 2430 nM; in assay [5], 840 nM.

`CN(c1ccc(C2(O)CSC(=S)N2Cc2cccnc2)cc1)S(=O)(=O)c1cccc2cccnc12` (stereo not given): the AC50 in assay [1] was over 20000 nM. In addition, the IC50 in assay [2] came to 2320 nM; in assay [3], 6150 nM; in assay [4] it was 2470 nM; in assay [5] it was 930 nM.

The compound `O=S(=O)(Nc1ccc(C2(O)CSC(=S)N2Cc2cccnc2)cc1)c1cccc2ccccc12` (stereo not given) gave an AC50 in assay [1] of over 20000 nM. Besides, the IC50 in assay [2] came out at 2610 nM; in assay [3], 1690 nM; in assay [4] it was 1530 nM; in assay [5], 630 nM.

Take `O=S(=O)(Nc1ccc(C2(O)CSC(=S)N2Cc2cccnc2)cc1)c1cccs1` (stereo not given): the AC50 in assay [1] amounted to 1470 nM. In addition, the IC50 in assay [2] was found to be 1440 nM; in assay [3], 1250 nM; in assay [4], 1230 nM; in assay [5], 420 nM.

In assay [1], `O=S(=O)(Nc1ccc(C2(O)CSC(=S)N2Cc2cccnc2)cc1)c1ccc(F)cc1` (stereo not given) returned an AC50 of over 20000 nM. Further, the IC50 stood at 3500 nM in assay [2], 1400 nM in assay [3], 1310 nM in assay [4] and 570 nM in assay [5].

The compound `O=[N+]([O-])c1ccccc1S(=O)(=O)Nc1ccc(C2(O)CSC(=S)N2Cc2cccnc2)cc1` (stereo not given) showed an AC50 in assay [1] of over 20000 nM. Moreover, the IC50 is 2300 nM in assay [2], 3870 nM in assay [3], 1750 nM in assay [4] and 610 nM in assay [5].

Consider `O=S(=O)(Nc1ccc(C2(O)CSC(=S)N2Cc2cccnc2)cc1)c1c[nH]c2ncccc12` (stereo not given), for which the AC50 in assay [1] amounted to 1410 nM. In addition, the IC50 in assay [2] was 1550 nM; in assay [3] it was 1260 nM; in assay [4], 2000 nM; in assay [5], 760 nM.

`O=[N+]([O-])c1ccc(S(=O)(=O)Nc2ccc(C3(O)CSC(=S)N3Cc3cccnc3)cc2)cc1` (stereo not given) gave an AC50 in assay [1] of over 20000 nM. Moreover, the IC50 in assay [2] was 2720 nM; in assay [3], 1310 nM; in assay [4], 1220 nM; in assay [5], 260 nM.

`O=S(=O)(Nc1ccc(C2(O)CSC(=S)N2Cc2cnccn2)cc1)c1ccc2c(c1)OCCO2` (stereo not given) displayed an AC50 in assay [1] of 2150 nM. Besides, the IC50 is 850 nM in assay [2], 920 nM in assay [3], 1720 nM in assay [4] and 550 nM in assay [5].

Turning to `O=S(=O)(Nc1ccc(C2(O)CSC(=S)N2Cc2cccnc2)cc1)c1cccc(F)c1` (stereo not given), the AC50 in assay [1] was over 20000 nM. The IC50 in assay [2] is 4110 nM; in assay [3] it was 2190 nM; in assay [4], 1140 nM; in assay [5], 480 nM.

Take `Cc1ccc(S(=O)(=O)Nc2ccc(C3(O)CSC(=S)N3Cc3cccnc3)cc2)cc1` (stereo not given): the AC50 in assay [1] is over 20000 nM. Further, the IC50 in assay [2] stood at 2180 nM; in assay [3], 940 nM; in assay [4], 1200 nM; in assay [5], 440 nM.

The compound `O=S(=O)(Nc1ccc(-c2csc(=S)n2Cc2cccnc2)cc1)c1cccc2cccnc12` had an AC50 in assay [1] of over 20000 nM. Further, the IC50 in assay [2], in assay [3], in assay [4] and in assay [5] was over 20000 nM each time.

Turning to `O=S(=O)(Nc1ccc(C2(O)CSC(=S)N2Cc2cnc3ccccc3c2)cc1)c1ccc2c(c1)OCCO2` (stereo not given), the AC50 in assay [1] is 1750 nM. The IC50 amounted to 1280 nM in assay [2], 1280 nM in assay [3], 1810 nM in assay [4] and 550 nM in assay [5].

Regarding `CS(=O)(=O)Nc1ccc(C2(O)CSC(=S)N2Cc2cccnc2)cc1` (stereo not given), in assay [1], the AC50 is over 20000 nM. The IC50 in assay [2] came to 1560 nM; in assay [3] it was 2200 nM; in assay [4], 1250 nM; in assay [5] it was 860 nM.

Regarding `CS(=O)(=O)c1cccc(-c2ccc(CN3C(=S)SCC3(O)c3ccc(NS(=O)(=O)c4ccc5c(c4)OCCO5)cc3)cn2)c1` (stereo not given), the AC50 in assay [1] was 17600 nM. Besides, the IC50 was found to be 920 nM in assay [2], 1350 nM in assay [3], 1020 nM in assay [4] and 510 nM in assay [5].

As for `O=S(=O)(Cc1ccccc1)Nc1ccc(C2(O)CSC(=S)N2Cc2cccnc2)cc1` (stereo not given), the activity in assay [1] was half-maximal at 7240 nM (AC50). The IC50 came out at 3320 nM in assay [2], 2440 nM in assay [3], 1550 nM in assay [4] and 1260 nM in assay [5].

In assay [1], `O=S(=O)(Nc1ccc(C2(O)CSC(=S)N2Cc2cccnc2)cc1)c1ccccc1-c1ccccc1` (stereo not given) came in with an AC50 of over 20000 nM. For the same compound, the IC50 in assay [2] stood at 6110 nM; in assay [3], 2810 nM; in assay [4], 2700 nM; in assay [5] it was 1100 nM.

`O=S(=O)(Nc1ccc(C2(O)CSC(=S)N2Cc2cccnc2)cc1)c1ccccc1` (stereo not given) came in with an AC50 in assay [1] of 2960 nM. In addition, the IC50 in assay [2] came to 1700 nM; in assay [3] it was 990 nM; in assay [4], 1440 nM; in assay [5], 450 nM.

On to `O=[N+]([O-])c1cccc(-c2ccccc2S(=O)(=O)Nc2ccc(C3(O)CSC(=S)N3Cc3cccnc3)cc2)c1` (stereo not given), for which the AC50 in assay [1] was over 20000 nM. For the same compound, the IC50 in assay [2] is 3890 nM; in assay [3], 3260 nM; in assay [4], 2960 nM; in assay [5], 1400 nM.

Consider `O=C1CCc2cc(S(=O)(=O)Nc3ccc(C4(O)CSC(=S)N4Cc4cccnc4)cc3)ccc2N1` (stereo not given), for which the AC50 in assay [1] was 740 nM. In addition, the IC50 in assay [2] was 1640 nM; in assay [3], 4290 nM; in assay [4], 1650 nM; in assay [5], 710 nM.

`O=S(=O)(Nc1ccc(C2(O)CSC(=S)N2Cc2cccnc2)cc1)c1ccccc1F` (stereo not given) returned an AC50 in assay [1] of over 20000 nM. Besides, the IC50 in assay [2] came out at 1180 nM; in assay [3], 2680 nM; in assay [4] it was 1450 nM; in assay [5] it was 550 nM.
